# Laboratory results as given in PMC4021855 (Nature chemical biology, 2013).
# Experiments:
# [1] = test system: H226 cells; experiment: Transwell cell migration assay; format: cell-based, human
# Method in brief: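 H226 cells (1×10^5 per well) placed in the top chamber of a laminin-coated (10 μg/ml) 8.0 μm polycarbonate Transwell and left to migrate for 12 h with test compound. Migrated cells fixed in 70% methanol and stained with hematoxylin. Non-migrants swabbed off; cells counted in 3 random ×20 fields.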
# [2] = test system: WI-26 cells; experiment: Transwell cell migration assay; format: cell-based; conditions: read-out: IC50 for inhibition of migration of WI-26
# [3] = test system: H226 cells; experiment: Matrigel invasion assay; format: cell-based, human
# Method in brief: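 Upper chamber of Transwell (8.0 μm pore polycarbonate) coated with Matrigel 1 mg/ml in cold serum-free medium and set 4 h at 37°C. H226 cells seeded on top; lower chamber held medium with laminin 10 μg/ml. Cells exposed to test compound for 24 h. Invaded cells fixed in 70% methanol, hematoxylin-stained, and counted in 3 random ×20 fields. Mean ± s.d.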
# [4] = test system: 4T1 cells; experiment: 4T1 mammary fat pad breast cancer metastasis model; format: in vivo, mouse; conditions: oral, 100 and 300 mg/kg
# Method in brief: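 4×10^4 4T1 cells injected into the surgically exposed No. 2 mammary fat pad of anaesthetised 7-week-old female BALB/cAnCr mice. Primary tumours (100–150 mm³) resected on day 10. Groups of n=5 balanced by resected tumour weight. Test compound or 0.5% methyl cellulose given orally once daily from day 1 after resection. Lungs excised at day 28 post-injection, fixed in Bouin's solution, and pulmonary nodules counted.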
# [5] = test system: Tg(MMTV-PyVT) mouse; experiment: Tg; format: in vivo; conditions: 100 mg/kg intraperitoneally every other day for 6 weeks
# [6] = test system: A549-RFP cells; experiment: A549-RFP left ventricle injection metastasis model; format: in vivo, mouse; conditions: 100 mg/kg oral once a day
# Method in brief: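 1×10^6 stable A549-RFP cells injected into the left ventricle of anaesthetised 6-week-old female BALB/cAnCr nude mice, n=10 per group. Test compound or 0.5% methyl cellulose given orally once daily from day 1 for 130 days. RFP signal of 5 random mice imaged by IVIS weekly, weeks 4–7. Body weight taken twice weekly for 50 days; survival followed to day 130.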
# [7] = target: KRS (Homo sapiens, UniProt Q15046); experiment: KRS aminoacylation enzymatic assay; format: biochemical; conditions: 0 to 40 μM
# KRS, sequence (Q15046 whole entry): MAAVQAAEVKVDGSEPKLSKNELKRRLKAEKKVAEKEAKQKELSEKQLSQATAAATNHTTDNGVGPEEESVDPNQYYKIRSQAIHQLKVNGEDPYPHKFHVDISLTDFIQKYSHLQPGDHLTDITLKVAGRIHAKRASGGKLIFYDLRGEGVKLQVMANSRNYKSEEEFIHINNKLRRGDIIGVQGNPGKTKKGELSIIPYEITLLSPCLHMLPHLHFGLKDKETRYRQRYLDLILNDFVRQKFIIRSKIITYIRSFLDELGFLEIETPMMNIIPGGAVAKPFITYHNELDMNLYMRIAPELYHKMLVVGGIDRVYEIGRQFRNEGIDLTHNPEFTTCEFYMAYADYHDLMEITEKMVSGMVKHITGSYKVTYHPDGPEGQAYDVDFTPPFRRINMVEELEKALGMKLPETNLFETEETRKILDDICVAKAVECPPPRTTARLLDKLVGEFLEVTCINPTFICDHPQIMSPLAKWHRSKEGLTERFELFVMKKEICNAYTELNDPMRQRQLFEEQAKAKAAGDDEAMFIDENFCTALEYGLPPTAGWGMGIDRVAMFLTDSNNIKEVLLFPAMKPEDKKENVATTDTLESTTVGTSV
# Method in brief: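 KRS pre-incubated with test compound (0 to 40 μM final) for 30 min at 4°C before the aminoacylation reaction. Reaction aliquots quenched and precipitated on filter plates, washed, eluted with 0.2 M NaOH, and counted on a scintillation plate reader.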
# [8] = test system: H226 cells; experiment: Total protein synthesis; format: cell-based, human
# Method in brief: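 Compound-treated H226 cells held 30 min in Met-free medium, then labelled with [³⁵S]Met for 2 h. Cells returned to complete medium for 4 h, then lysed; radioactivity measured by scintillation counting. Lys variant used Lys-free medium and [³H]Lys.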
# [9] = test system: H226 cells; experiment: MTT cell viability assay; format: cell-based, human; conditions: 24 h
# Method in brief: (§1)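 1×10^4 cells per well in 96-well plates; preincubated 1 h with laminin, then exposed to test compound for 24 h in serum-free medium. MTT (stock 5 mg/ml, diluted 10-fold) added for 30 min. Crystals dissolved in DMSO; absorbance read at […].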
# [10] = test system: WI-26 cells; experiment: MTT cell viability assay; format: cell-based; conditions: 24 h
# Method in brief: as §1
# [11] = target: KRS1–207 (Homo sapiens, UniProt Q15046); experiment: SPR binding analysis
# KRS1–207, sequence (Q15046 1-207): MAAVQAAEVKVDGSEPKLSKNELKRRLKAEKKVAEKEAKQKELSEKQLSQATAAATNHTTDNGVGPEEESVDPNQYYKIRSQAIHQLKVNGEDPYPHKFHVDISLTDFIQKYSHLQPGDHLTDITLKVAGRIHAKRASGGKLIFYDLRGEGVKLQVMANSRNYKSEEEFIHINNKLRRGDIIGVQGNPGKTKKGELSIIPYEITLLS
# Method in brief: (§2)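 Proteins immobilised at 30 μg/ml in 10 mM sodium acetate pH 5.0 on a CM5 chip: His-KRS WT, 1–207 and 220–597, plus GST-37LRP. Test compound in PBS with 0.05% Tween 20 and 2% DMSO, flowed at 20 μl/min, 25°C; binding read as RU change. For GST-tagged proteins, GST-only RU subtracted. Apparent constants fitted to 1:1 binding with drifting baseline.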
# [12] = target: 37LRP (Homo sapiens, UniProt P08865); experiment: SPR binding analysis
# Method in brief: as §2
# [13] = target: KRS–AIMP2 (Homo sapiens, UniProt Q15046); experiment: Quantification of the KRS–AIMP2 interaction; format: binding; conditions: 0–100 μM
# KRS–AIMP2, sequence (Q15046 whole entry, the tested form may be a part): as the sequence (Q15046 whole entry) above
# KRS–AIMP2, sequence (Q13155 1-48 partner limits assumed): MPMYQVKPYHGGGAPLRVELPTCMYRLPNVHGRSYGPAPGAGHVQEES
# Method in brief: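 AlphaScreen format. His-tagged KRS incubated overnight at 4°C with test compound (0–100 μM final). Ni-chelate donor beads (0.01 mg/ml final) added for 15 min. Acceptor beads (0.01 mg/ml final) and biotinylated AIMP2(1–48)–thioredoxin fusion then added for 1.5 h. Emission read at 520–620 nm, room temperature, triplicate.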
# [14] = target: KRS–67LR interaction (Homo sapiens, UniProt Q15046); experiment: In vitro pull-down and IP assays; format: binding
# KRS–67LR interaction, sequence (Q15046 whole entry): as the sequence (Q15046 whole entry) above
# Method in brief: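 In vitro: 37LRP radiolabelled by coupled transcription/translation, mixed with 1 μg GST–KRS plus test compound, then GST pull-down; bound 37LRP detected by autoradiography. IP: Myc-KRS-transfected H226 cells pretreated with laminin 10 μg/ml for 1 h in serum-free medium, then test compound for 4 h. Lysates or membrane/cytosol fractions then used for IP and immunoblotting.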
# [15] = test system: 67LR; experiment: Membranous 67LR level by immunoblotting; format: cell-based
# [16] = test system: MMP-2; experiment: MMP-2 zymography; format: cell-based
# Method in brief: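 H226 cells treated with laminin (10 μg/ml) plus test compound for 12 h. Conditioned-medium proteins run on 10% SDS-PAGE containing 1 mg/ml gelatin. Gel incubated in reaction buffer; gelatinolytic zone of MMP-2 visualised by Coomassie Blue staining.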
# [17] = Hematological metrics and blood chemistry in ICR mice; format: in vivo, mouse; conditions: high doses
# [18] = Pharmacokinetics analysis in male ICR mice; format: in vivo, mouse; conditions: 3 mg/kg
# Method in brief: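 Male ICR mice, n=4 per group, dosed at 3 mg/kg. Intravenous dosing as a solution in 40% dimethylformamide; oral dosing as a suspension in 0.5% methyl cellulose. About 50 μl orbital-vein blood drawn at 0.083 (i.v. only), 0.25, 0.5, 1, 2, 4, 8 and 24 h. Plasma stored at −70°C.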
# [19] = target: T1, KRS–LR interaction (Homo sapiens, UniProt Q15046); experiment: Comparison of YH16899 with BC-K01 across functional assays; conditions: most of the assays tested
# T1 sequence (Q15046 whole entry): as above
# [20] = target: T1, KRS–LR interaction; experiment: Yeast two-hybrid; format: cell-based; conditions: Y2H, 50 μg/ml, 6-day incubation
# Method in brief: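 Yeast EGY/SH cells co-expressing LexA–KRS and B42–LR grown in galactose medium lacking Ura, His, Trp and Leu, with compound at 50 μg/ml final. OD540 read after 6 days.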
structure (smiles),measurement,setting,value
"CCC(C(=O)O)n1c(=NC(=O)c2cccc(C(F)(F)F)c2)sc2cc(F)c(F)cc21 (centres unmarked) [YH16899, 2-(5,6-difluoro-2-{[3-(trifluoromethyl)benzoyl]imino}benzo[d]thiazol-3(2H)-yl)butanoic acid]",IC50,"[1]; Homo sapiens, NCI-H226, 12 h, read-out: IC50 for inhibition of H226 migration",8.5 ± 2.1 µM
same,IC50,[2],> 50 µM
same,suppression of cell invasion,"[3]; H226 cells, Matrigel",approximately 85%
same,effect on body weight,[4],little or no effect on body weight
same,inhibition of tumor metastases to the lungs,[4]; once a day,approximately 60%
same,effect on body weight,[5],without affecting body weight
same,reduction of pulmonary nodule formation,[5],approximately 70%
same,effect on body weight,[6],did not affect the body weight
same,survival,[6]; followed up to 130 days,greatly enhanced survival
same,reduction of average radiance (photon imaging),[6]; up to 7 weeks,approximately 50%
same,effect on the catalytic activity of KRS,[7],little or no effect
same,effect on cellular protein synthesis,[8],little or no effect
same,effect on cell viability,[9],did not affect the cell viability
same,effect on cell viability,[10],did not affect the cell viability
same,binding to KRS1–207 compared with KRS1–597 and KRS220–597,[11],preferential binding
same,binding to 37LRP,[12],did not show significant binding
same,change in KRS binding affinity to AIMP2,[13],little or no change
same,effect on binding of KRS and LR,[14],hindered the interaction between the two proteins
same,effect on level of 67LR in the plasma membrane,[15],decreased the amount of membranous 67LR
same,effect on MMP-2,[16],suppressed the induction of MMP-2
same,side effects (hematological metrics and blood chemistry),[17],few side effects
same,volume of distribution in vivo compared to BC-K01,[18],better volume of distribution
same,improvement of IC50 compared to BC-K01,[19],3- to 6 fold
"CCC(C(=O)O)n1c(=NC(=O)c2ccc(C)cc2)sc2ccccc21 (centres unmarked) [BC-K01, 2-(2-{[4-(methyl)benzoyl]imino}benzothiazol-3-yl)butanoic acid]",effect on cell migration,[1],suppressed
same,effect on cell invasion,[3],suppressed
same,inhibition of KRS–LR interaction without affecting KRS–AIMP2 and MRS–AIMP3 pairs,[20],specifically inhibited
same,effect on binding of KRS and LR,[14],reduced the binding of the two proteins
same,effect on level of 67LR in the plasma membrane,[15],decreased the level of 67LR in the plasma membrane in a concentration-dependent manner
same,effect on MMP-2,[16],suppressed the activity of MMP-2
